# Assay results of several laboratories.
# Compare with care: the assays were run in different laboratories.
# Target: Mitogen-activated protein kinase kinase kinase kinase 4 (MAP4K4, Homo sapiens, UniProt O95819)
Compound,read-out,mode,method,tested at,measurement,value
O=C(Nc1cnn(-c2csc(C(=O)NC3COC3)c2)c1)Nc1c(F)cccc1Cl,enzyme activity,inhibitor,,5 µM,remaining activity,90.4%
N#CCCc1ccc2c(c1)-c1[nH]c3ccc([N+](=O)[O-])cc3c1CC(=O)N2,cell-free assay,,,0.5 µM,remaining signal,6.82%
COc1cc2ncnc(Nc3ccc(Oc4ccccc4)c(C)c3C)c2cc1OC,enzyme activity,inhibitor,,1 µM,inhibition,-3%
Cc1ccc(C(=O)Nc2ccc(CN3CCN(C)CC3)c(C(F)(F)F)c2)cc1C#Cc1cnc2cccnn12,enzyme activity,inhibitor,,23.5 nM,remaining activity,27%
Cc1nc(C2CCN(C(=O)c3ccc(OC(F)(F)F)cc3N)CC2)c2ncc(N3CCN(C)CC3)cc2n1,cell-free assay,,competition with immobilised ligand,1 µM,remaining binding,100%
Cc1ccc(Nc2nccc(N(C)c3ccc4c(C)n(C)nc4c3)n2)cc1S(N)(=O)=O,enzyme activity,inhibitor,,0.5 µM,remaining activity,77.4%
CO[C@@H](C)c1c(Nc2ccc([C@H](N(C)C(=O)C3CCS(=O)(=O)CC3)C(F)(F)F)cc2)cnc2cc(Cl)nn12,cell-free assay,,competition with immobilised ligand,1 µM,remaining binding,100%
O=C1NC(=O)c2cc(Nc3ccc(F)cc3)c(Nc3ccc(F)cc3)cc21,cell-free assay,,,0.5 µM,remaining signal,91.2%
CC(C)(C)c1nc2c(s1)c1nc(N)ncc1c1ccc(NS(=O)(=O)c3c(F)cccc3F)c(F)c12,enzyme activity,inhibitor,radiometric,1 µM,remaining activity,95%
O=C1Nc2ccc(Cl)cc2C1=Cc1cc(Cl)c(O)c(Cl)c1,cell-free assay,,,0.5 µM,remaining signal,4.48%
CC/C(=N\NC(=O)NCc1cccc(O)c1)c1ccc(O)c(C)c1O,enzyme activity,inhibitor,,0.1 µM,inhibition,3.8%
Cc1sc(C(=O)NC2COC2)cc1-n1cc(NC(=O)Nc2c(F)cccc2Cl)cn1,enzyme activity,inhibitor,,10 µM,remaining activity,93.4%
CC(C)CC(=O)N1CCc2nc(-c3ccc(Br)cc3)nc(N(C)Cc3ccccc3)c2C1,cell-free assay,,competition with immobilised ligand,0.1 µM,remaining binding,84%
COc1cc(Cl)c(C(=O)N[C@@H](CN[C@H]2CC[C@@H](N)CC2)Cc2ccc(C#N)cc2)cc1-c1ccc(CN[C@H](C)c2ccc(C)cc2)o1,enzyme activity,inhibitor,,1 µM,remaining activity,96%
O=C(O)c1cc(-c2ccc(C3CCNCC3)cc2)c2ccc(-c3ccc(C(F)(F)F)cc3)cc2c1,cell-free assay,,competition with immobilised ligand,1 µM,remaining binding,87%
CC(C)(O)[C@H]1CC[C@H](Nc2ccc3ncc(-c4cccc(C(F)(F)F)c4)n3n2)CC1,enzyme activity,inhibitor,,1 µM,remaining activity,90.6%
CCCCN(CCCC)C(=O)CN1C[C@H](c2cc(OC)c3c(c2)OCO3)[C@@H](C(=O)O)[C@@H]1CC(C)(C)CCC,cell-free assay,,competition with immobilised ligand,1 µM,remaining binding,100%
Cc1ccc(C(=O)NCc2ccsc2)cc1C#Cc1cn(C(C)C)c2ncnc(N)c12,enzyme activity,inhibitor,,1 µM,activity vs control,146%
